Laboratory results from ChEMBL document CHEMBL4765231 (J Med Chem, 2016).
pEC50, pIC50: −log10 of the molar value. In brackets after ≈: the same amount, converted by molar mass. Activity calls are given as the source filed them. The rule behind the calls is not given here.

Experiments:
[1] = target: T1, Sodium channel protein type 8 subunit alpha (Homo sapiens, UniProt Q9UQD0); experiment: Inhibition of NaV1.6 (unknown origin) at 25 Hz frequency by whole cell manual patch clamp technique
In short: (§1)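 Whole-cell manual patch clamp on non-cardiac NaV1.x channels, run at room temperature. Series resistance was compensated 90% so the command potential was reached within microseconds.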

[2] = Oral bioavailability in Sprague-Dawley rat; format: ADME, organism-based; conditions: in vivo
Oryctolagus cuniculus [3] = species: Oryctolagus cuniculus; experiment: Cardioprotective activity in rabbit assessed as decrease in chemically-induced Torsades des Pointes at 2.5 uM by electrocardiographic analysis; format: functional; set-up: scale not given: the % may be the effect or the level left
[4] = Inhibition of peak sodium current (unknown origin) by manual patch clamp method; set-up: species or system Homo sapiens
[5] = Toxicity in New Zealand rabbit model of LAD coronary artery occlusion-induced ischemia-reperfusion injury assessed as effect on blood pressure at 0.25 to 0.5 uM; set-up: species or system Oryctolagus cuniculus; conditions: in vivo, dose 0.25-0.5 µM
[6] = target: T2, Sodium channel protein type 1 subunit alpha (Homo sapiens, UniProt P35498); experiment: Inhibition of NaV1.1 (unknown origin) at 10 Hz frequency by whole cell manual patch clamp technique; in short: as §1
[7] = Toxicity in dog assessed as adverse event at > 10 uM; set-up: species or system Canis lupus familiaris; conditions: in vivo
In short: (§2)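 Single ascending dose studies, with CNS-related adverse events monitored.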

[8] = Oral bioavailability in Beagle dog; format: ADME, organism-based, Canis lupus familiaris; conditions: in vivo
[9] = Intrinsic clearance in Sprague-dawley rat hepatocytes; format: ADME, cell-based, Hepatocyte; conditions: read-out: CLH (converted)
Oryctolagus cuniculus [10] = species: Oryctolagus cuniculus; experiment: Cardioprotective activity in rabbit model of LAD coronary artery occlusion-induced ischemia-reperfusion injury assessed as inhibition of ST segment elevation by measuring maximum efficacy incubated with compound for 30 mins followed by induction of ischemia for 15 mins and subsequent reperfusion for 15 mins by electrocardiographic analysis relative to ranolazine; format: functional; conditions: 0.5 h
[11] = Permeability of compound across apical to basolateral side in human Caco-2 cells; format: ADME, cell-based; conditions: read-out: permeability
[12] = Solubility of compound in water; format: physicochemical
[13] = target: T3, Sodium channel protein type 4 subunit alpha (Homo sapiens, UniProt P35499); experiment: Inhibition of NaV1.4 (unknown origin) at 10 Hz frequency by whole cell manual patch clamp technique; in short: as §1
NaV1.1 = NaV1.1 (Homo sapiens, UniProt P35498); experiment: Inhibition of NaV1.1 (unknown origin) expressed in cells assessed as inhibition of peak INa current at 10 uM at 25 Hz frequency by whole-cell patch clamp method relative to control; format: cell-based; conditions: cells expressing NaV1.1; in short: as §1
[14] = target: T4, Sodium channel protein type 3 subunit alpha (Homo sapiens, UniProt Q9NY46); experiment: Inhibition of NaV1.3 (unknown origin) at 10 Hz frequency by whole cell manual patch clamp technique; in short: as §1
T4 sequence (Q9NY46 whole entry): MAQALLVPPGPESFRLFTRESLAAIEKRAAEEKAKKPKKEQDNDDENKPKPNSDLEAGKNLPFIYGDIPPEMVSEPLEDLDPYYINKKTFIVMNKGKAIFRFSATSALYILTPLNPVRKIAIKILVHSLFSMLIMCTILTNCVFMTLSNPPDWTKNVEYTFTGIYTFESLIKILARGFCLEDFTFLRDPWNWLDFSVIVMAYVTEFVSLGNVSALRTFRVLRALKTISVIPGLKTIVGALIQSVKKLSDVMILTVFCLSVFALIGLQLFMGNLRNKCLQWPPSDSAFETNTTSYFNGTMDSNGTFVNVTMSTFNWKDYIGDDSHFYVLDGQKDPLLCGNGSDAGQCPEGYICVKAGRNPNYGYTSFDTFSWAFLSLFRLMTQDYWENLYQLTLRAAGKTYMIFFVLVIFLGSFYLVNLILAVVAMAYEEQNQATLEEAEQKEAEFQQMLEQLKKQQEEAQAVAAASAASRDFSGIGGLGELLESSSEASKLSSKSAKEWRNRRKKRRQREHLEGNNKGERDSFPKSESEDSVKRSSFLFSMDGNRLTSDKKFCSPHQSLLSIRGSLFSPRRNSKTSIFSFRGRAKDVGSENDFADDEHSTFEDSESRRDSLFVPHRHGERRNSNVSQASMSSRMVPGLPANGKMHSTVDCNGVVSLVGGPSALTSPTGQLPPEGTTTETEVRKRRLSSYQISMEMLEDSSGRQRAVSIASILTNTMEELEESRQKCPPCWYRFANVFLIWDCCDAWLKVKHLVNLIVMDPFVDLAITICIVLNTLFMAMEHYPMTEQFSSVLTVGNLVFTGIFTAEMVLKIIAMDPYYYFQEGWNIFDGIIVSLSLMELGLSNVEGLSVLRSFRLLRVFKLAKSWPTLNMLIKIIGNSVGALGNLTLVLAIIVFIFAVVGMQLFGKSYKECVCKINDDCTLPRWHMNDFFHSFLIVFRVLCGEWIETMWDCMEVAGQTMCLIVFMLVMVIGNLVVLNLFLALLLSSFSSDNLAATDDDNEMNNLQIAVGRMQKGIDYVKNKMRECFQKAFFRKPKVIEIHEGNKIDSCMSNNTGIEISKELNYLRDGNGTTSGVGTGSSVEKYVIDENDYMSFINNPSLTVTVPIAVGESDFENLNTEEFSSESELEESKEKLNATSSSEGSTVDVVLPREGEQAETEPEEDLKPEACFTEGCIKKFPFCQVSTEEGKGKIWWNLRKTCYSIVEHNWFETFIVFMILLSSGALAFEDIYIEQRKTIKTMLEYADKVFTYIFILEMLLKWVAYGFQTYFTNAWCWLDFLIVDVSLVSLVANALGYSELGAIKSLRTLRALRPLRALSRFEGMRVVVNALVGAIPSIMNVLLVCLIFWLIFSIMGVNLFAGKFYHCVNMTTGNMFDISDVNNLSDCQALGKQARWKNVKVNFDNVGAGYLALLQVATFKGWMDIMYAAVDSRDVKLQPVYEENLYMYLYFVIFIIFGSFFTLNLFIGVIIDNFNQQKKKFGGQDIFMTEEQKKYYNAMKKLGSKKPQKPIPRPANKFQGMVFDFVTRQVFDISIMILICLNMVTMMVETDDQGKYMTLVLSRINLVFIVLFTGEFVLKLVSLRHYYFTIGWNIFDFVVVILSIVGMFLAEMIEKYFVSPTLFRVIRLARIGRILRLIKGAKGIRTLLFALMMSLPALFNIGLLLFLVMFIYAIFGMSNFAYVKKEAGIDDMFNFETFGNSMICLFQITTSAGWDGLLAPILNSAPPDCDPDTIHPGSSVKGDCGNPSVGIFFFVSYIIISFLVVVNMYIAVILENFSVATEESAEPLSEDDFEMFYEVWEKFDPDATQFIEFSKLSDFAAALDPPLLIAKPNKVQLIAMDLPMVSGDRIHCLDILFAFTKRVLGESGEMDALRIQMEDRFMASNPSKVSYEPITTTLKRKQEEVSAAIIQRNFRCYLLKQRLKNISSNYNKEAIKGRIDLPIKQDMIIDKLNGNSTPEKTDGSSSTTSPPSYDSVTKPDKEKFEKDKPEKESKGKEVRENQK

[15] = Volume of distribution at steady state in iv dosed cynomolgus monkey; format: ADME, organism-based, Macaca fascicularis; conditions: in vivo, read-out: Vdss
[16] = Metabolic stability in human microsomes assessed as half life; format: ADME, Microsome
[17] = Half-life in iv dosed Sprague-Dawley rat; format: ADME, organism-based; conditions: in vivo
Oryctolagus cuniculus [18] = experiment: (§3) Cardioprotective activity in New Zealand rabbit model of LAD coronary artery occlusion-induced ischemia-reperfusion injury assessed as inhibition of ST segment elevation intravenously administered with compound for 30 mins followed by induction of ischemia for 15 mins and subsequent reperfusion for 15 mins by electrocardiographic analysis; format: functional
[19] = target: T2, Sodium channel protein type 1 subunit alpha; experiment: Inhibition of peak NaV1.1 (unknown origin) at 10 uM at 10 Hz frequency by manual patch clamp technique
In short: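 Whole-cell manual patch clamp at room temperature, with series resistance compensated 90%.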

NaV1.5 = NaV1.5 (Homo sapiens, UniProt Q14524); experiment: Inhibition of human NaV1.5 expressed in HEK293 cells assessed as inhibition of peak sodium current measured at frequency 3 Hz at -20 mV resting membrane potential at 3 uM by electrophysiology assay relative to control; format: cell-based; conditions: HEK293 cells expressing human NaV1.5
Oryctolagus cuniculus [20] = species: Oryctolagus cuniculus; experiment: Cardioprotective activity in New Zealand rabbit heart assessed as reversal of ATX-II induced late sodium current increase in QT interval by electrocardiographic analysis; format: functional
[21] = Clearance in iv dosed cynomolgus monkey; format: ADME, organism-based, Macaca fascicularis; conditions: in vivo
Oryctolagus cuniculus [22] = species: Oryctolagus cuniculus; experiment: Cardioprotective activity in rabbit model of left circumflex artery ligation-induced ischemia assessed as inhibition of VT-VF at 2.5 uM; format: functional, organism-based
Oryctolagus cuniculus [23] = species: Oryctolagus cuniculus; experiment: Cardioprotective activity in New Zealand White rabbit heart assessed as reversal of ATX-II induced late sodium current prolongation in change in duration of monophasic action potential at 90 percent repolarization by electrocardiographic analysis relative to control; format: functional, tissue-based
[24] = Toxicity in New Zealand rabbit model of LAD coronary artery occlusion-induced ischemia-reperfusion injury assessed as effect on ECG interval at 0.25 to 0.5 uM; set-up: species or system Oryctolagus cuniculus; conditions: in vivo, dose 0.25-0.5 µM
[25] = Toxicity in New Zealand rabbit model of LAD coronary artery occlusion-induced ischemia-reperfusion injury assessed as effect on heart rate at 0.25 to 0.5 uM; set-up: species or system Oryctolagus cuniculus; conditions: in vivo, dose 0.25-0.5 µM
[26] = Permeability of compound across basolateral to apical side in human Caco-2 cells; format: ADME, cell-based; conditions: read-out: permeability
Oryctolagus cuniculus [27] = species: Oryctolagus cuniculus; experiment: Cardioprotective activity in rabbit model of left circumflex artery ligation-induced ischemia assessed as inhibition of VT-VF by electrocardiographic analysis; format: functional, organism-based
[28] = Toxicity in rat assessed as adverse event at > 10 uM; conditions: in vivo; in short: as §2
[29] = Oral bioavailability in cynomolgus monkey; format: ADME, organism-based, Macaca fascicularis; conditions: in vivo
Homo sapiens = species: Homo sapiens; experiment: Inhibition of L-type calcium channel (unknown origin)
[30] = target: Sodium channel protein type 10 subunit alpha (Homo sapiens, UniProt Q9Y5Y9); experiment: Inhibition of NaV1.8 (unknown origin) at 10 Hz frequency by whole cell manual patch clamp technique; in short: as §1
[31] = Intrinsic clearance in human hepatocytes; format: ADME, cell-based, Hepatocyte; conditions: read-out: CLH
In short: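 Clearance measured in pooled human hepatocytes with tritium-labelled compound.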

Oryctolagus cuniculus [32] = species: Oryctolagus cuniculus; experiment: as §3, with “at 0.25 uM” for “intravenously administered with compound”; format: functional; set-up: scale not given: the % may be the effect or the level left; conditions: time 60 min, 1 h
[33] = target: T1, Sodium channel protein type 8 subunit alpha; experiment: Inhibition of NaV1.6 (unknown origin) at 10 Hz frequency by whole cell manual patch clamp technique; in short: as §1
[34] = Half-life in iv dosed Beagle dog; format: ADME, organism-based, Canis lupus familiaris; conditions: in vivo
[35] = Half-life in iv dosed cynomolgus monkey; format: ADME, organism-based, Macaca fascicularis; conditions: in vivo
[36] = Metabolic stability in rat microsomes assessed as half life; format: ADME, Microsome
[37] = Volume of distribution at steady state in iv dosed Sprague-Dawley rat; format: ADME, organism-based; conditions: in vivo, read-out: Vdss
[38] = target: T3, Sodium channel protein type 4 subunit alpha; experiment: Inhibition of NaV1.4 (unknown origin) at 25 Hz frequency by whole cell manual patch clamp technique; in short: as §1
[39] = Metabolic stability in dog microsomes assessed as half life; format: ADME, Canis lupus familiaris, Microsome
Oryctolagus cuniculus [40] = species: Oryctolagus cuniculus; experiment: as §3, with “at 500 nM” for “intravenously administered with compound”; format: functional; conditions: 1 h, time 60 min
Oryctolagus cuniculus [41] = experiment: Cardioprotective activity in rabbit model of left circumflex artery ligation-induced ischemia assessed as inhibition of VT-VF at 0.125 to 1.5 mg/kg by electrocardiographic analysis; format: functional, organism-based; conditions: dose 0.125-1.5 mg/kg
[42] = Volume of distribution at steady state in iv dosed Beagle dog; format: ADME, organism-based, Canis lupus familiaris; conditions: in vivo, read-out: Vdss
[43] = Clearance in iv dosed Beagle dog; format: ADME, organism-based, Canis lupus familiaris; conditions: in vivo
[44] = Clearance in iv dosed Sprague-Dawley rat; format: ADME, organism-based; conditions: in vivo
[45] = target: T4, Sodium channel protein type 3 subunit alpha; experiment: Inhibition of NaV1.3 (unknown origin) at 25 Hz frequency by whole cell manual patch clamp technique; in short: as §1
[46] = Inhibition of late sodium current channel (unknown origin) at 25 Hz frequency by whole cell patch clamp technique; conditions: Homo sapiens
Oryctolagus cuniculus [47] = species: Oryctolagus cuniculus; experiment: as §3, with “at 0.5 uM” for “intravenously administered with compound”; format: functional; set-up: scale not given: the % may be the effect or the level left; conditions: time 60 min, 1 h
[48] = Inhibition of ATX-II induced late sodium current (unknown origin) by manual patch clamp method; set-up: species or system Homo sapiens
[49] = Intrinsic clearance in Beagle dog hepatocytes; format: ADME, cell-based, Canis lupus familiaris, Hepatocyte; conditions: read-out: CLH (converted)
[50] = Intrinsic clearance in cynomolgus monkey hepatocytes; format: ADME, cell-based, Macaca fascicularis, Hepatocyte; conditions: read-out: CLH (converted)
Oryctolagus cuniculus [51] = species: Oryctolagus cuniculus; experiment: Cardioprotective activity in New Zealand White rabbit heart assessed as reversal of ATX-II induced late sodium current prolongation in change in duration of monophasic action potential at 90 percent repolarization at 1 uM by electrocardiographic analysis relative to control; format: functional

T1 sequence (Q9UQD0 whole entry): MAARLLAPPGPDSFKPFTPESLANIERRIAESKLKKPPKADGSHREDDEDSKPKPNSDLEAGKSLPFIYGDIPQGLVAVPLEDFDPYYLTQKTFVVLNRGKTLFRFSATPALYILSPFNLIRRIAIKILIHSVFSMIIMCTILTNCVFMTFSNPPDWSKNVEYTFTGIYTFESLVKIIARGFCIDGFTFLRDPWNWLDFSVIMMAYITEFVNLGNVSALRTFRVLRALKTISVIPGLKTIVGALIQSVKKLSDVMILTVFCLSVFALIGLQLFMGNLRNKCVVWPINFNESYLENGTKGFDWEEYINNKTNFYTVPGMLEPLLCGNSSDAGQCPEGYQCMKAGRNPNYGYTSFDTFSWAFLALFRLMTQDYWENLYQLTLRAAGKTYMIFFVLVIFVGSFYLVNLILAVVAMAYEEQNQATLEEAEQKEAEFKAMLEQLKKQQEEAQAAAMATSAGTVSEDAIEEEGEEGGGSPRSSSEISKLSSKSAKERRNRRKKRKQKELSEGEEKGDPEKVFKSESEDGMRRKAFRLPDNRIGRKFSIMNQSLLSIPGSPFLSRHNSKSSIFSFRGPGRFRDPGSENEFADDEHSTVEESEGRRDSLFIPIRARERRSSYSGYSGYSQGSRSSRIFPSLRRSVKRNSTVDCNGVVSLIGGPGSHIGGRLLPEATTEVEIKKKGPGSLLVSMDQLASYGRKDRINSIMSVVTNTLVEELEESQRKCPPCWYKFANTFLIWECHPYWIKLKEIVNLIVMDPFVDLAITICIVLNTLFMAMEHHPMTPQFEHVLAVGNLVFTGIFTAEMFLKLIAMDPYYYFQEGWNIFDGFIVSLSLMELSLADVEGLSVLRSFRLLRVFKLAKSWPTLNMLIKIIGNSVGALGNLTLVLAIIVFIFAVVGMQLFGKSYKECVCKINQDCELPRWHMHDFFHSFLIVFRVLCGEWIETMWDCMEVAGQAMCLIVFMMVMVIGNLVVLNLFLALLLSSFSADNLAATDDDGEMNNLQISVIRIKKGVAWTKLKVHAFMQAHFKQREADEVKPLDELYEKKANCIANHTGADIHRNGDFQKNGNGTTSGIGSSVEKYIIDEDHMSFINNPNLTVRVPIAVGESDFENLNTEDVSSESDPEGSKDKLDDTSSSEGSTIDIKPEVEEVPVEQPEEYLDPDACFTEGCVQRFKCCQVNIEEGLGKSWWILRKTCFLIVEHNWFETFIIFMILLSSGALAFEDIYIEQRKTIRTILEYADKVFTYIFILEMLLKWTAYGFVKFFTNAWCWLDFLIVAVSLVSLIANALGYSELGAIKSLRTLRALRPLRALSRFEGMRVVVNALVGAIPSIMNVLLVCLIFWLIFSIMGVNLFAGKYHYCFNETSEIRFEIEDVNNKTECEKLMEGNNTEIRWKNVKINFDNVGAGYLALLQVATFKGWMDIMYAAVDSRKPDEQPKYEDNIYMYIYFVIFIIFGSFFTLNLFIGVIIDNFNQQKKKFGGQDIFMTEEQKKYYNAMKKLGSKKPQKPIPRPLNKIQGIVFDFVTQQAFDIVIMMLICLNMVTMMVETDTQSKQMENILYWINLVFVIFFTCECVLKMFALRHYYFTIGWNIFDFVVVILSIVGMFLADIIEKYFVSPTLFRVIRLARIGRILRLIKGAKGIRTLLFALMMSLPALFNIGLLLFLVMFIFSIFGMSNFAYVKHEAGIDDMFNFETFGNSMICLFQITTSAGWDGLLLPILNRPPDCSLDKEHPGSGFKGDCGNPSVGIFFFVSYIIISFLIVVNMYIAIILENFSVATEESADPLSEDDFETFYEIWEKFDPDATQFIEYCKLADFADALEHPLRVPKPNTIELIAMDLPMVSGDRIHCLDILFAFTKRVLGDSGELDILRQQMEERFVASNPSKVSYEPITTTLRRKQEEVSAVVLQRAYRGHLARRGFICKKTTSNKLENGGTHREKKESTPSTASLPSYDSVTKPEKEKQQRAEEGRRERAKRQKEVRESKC

O=C1c2cc(-c3ccc(OC(F)(F)F)cc3)ccc2OCCN1Cc1ncccn1 [ELECLAZINE]
pIC50 [1]: 5.40
bioavailability [2]: 91%
Activity (Oryctolagus cuniculus [3]): 100%
pIC50 [4]: 4.29
Activity [5]: Non-Toxic
pIC50 [6]: 4.02
Activity [7]: Toxic
bioavailability [8]: 100%
CLint scaled [9]: 2.67 mL/min/kg
Emax (Oryctolagus cuniculus [10]): 93%
Papp A→B [11]: 34.6 ×10⁻⁶ cm/s
solubility [12]: 24 µM (≈ 9.97 µg/mL)
pIC50 [13]: 4.89
inhibition at 10 µM (NaV1.1): 53%
pIC50 [14]: 4.80
Vd [15]: 1.5 L/kg
half-life [16]: 6.58 h
half-life [17]: 13 h
pEC50 (Oryctolagus cuniculus [18]): 6.72
Activity (Oryctolagus cuniculus [18]; time 60.0 min): Dose-dependent effect
inhibition (INH) [19]: Not Active
inhibition at 3 µM (NaV1.5): 24%
Activity (Oryctolagus cuniculus [20]): Active
clearance [21]: 1.83 mL/min/kg
Activity (Oryctolagus cuniculus [22]): Active
pIC50 (Oryctolagus cuniculus [23]): 6.15
Activity [24]: Non-Toxic
Activity [25]: Non-Toxic
Papp B→A [26]: 29 ×10⁻⁶ cm/s
pEC50 (Oryctolagus cuniculus [27]): 5.77
Activity [28]: Toxic
bioavailability [29]: 39%
inhibition (Homo sapiens): inactive
pIC50 [30]: 4.73
CLint scaled [31]: < 0.25 mL/min/kg
Activity (Oryctolagus cuniculus [32]): 55%
pIC50 [33]: 4.55
half-life [34]: 27.9 h
half-life [35]: 5 h
half-life [36]: 3.33 h
Vd [37]: 2.5 L/kg
pIC50 [38]: 5.48
half-life [39]: 5.9 h
inhibition in vivo at 0.5 µM (Oryctolagus cuniculus [40]): 93%
Activity (Oryctolagus cuniculus [41]): Active
Vd [42]: 1.6 L/kg
clearance [43]: 0.7 mL/min/kg
clearance [44]: 2.33 mL/min/kg
pIC50 [45]: 5.46
pIC50 [46]: 6.06
Activity (Oryctolagus cuniculus [47]): 93%
pIC50 [48]: 6.21
CLint scaled [49]: 1 mL/min/kg
CLint scaled [50]: 6 mL/min/kg
Activity (Oryctolagus cuniculus [51]): 62%
